Source: PubChem
CHOP inh – inhibitors of CHOP induction in ER stress response | CHO-K1 CHOP-promoter luciferase, tunicamycin-induced, 15-18 h | inhibition, % at 10 µM | 220,000 compounds, 3.8% hits | AID 2732;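 active = compounds that reduced the stress-induced luciferase reporter signal by more than about 70% of percent inhibition, limit read from the data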;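 note: 0% = tunicamycin plus vehicle and 100% = wells without tunicamycin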
Dynein cargo inh – dynein cargo transport inhibition. 3617.4 mouse cells, GR-EGFP nuclear translocation imaging; test concentration mostly 20 µM; stimulated with dexamethasone, 1 µM; hits give low values. z-score, hits read low. 220,000 compounds, 0.47% hits. AID 1381;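 active = plate z-score of nuclear minus cytoplasmic receptor signal below a set negative limit, without overly bright fluorescence or cell loss, cut at about -3.5 in these data, passing the limit was not always enough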;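 note: z-score of nuclear minus cytoplasmic ring GR-EGFP intensity difference per well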
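Buffer or medium: tetracycline-free induction medium containing charcoal-stripped FBS / Reagent: dexamethasone agonist, 1.0 µM final, for 30 min / Technique: automated 10x imaging of fixed Hoechst-stained cells / Times: induction 48 h, compound 1 h, agonist 30 min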
T cruzi inh – T. cruzi replication inhibition. T. cruzi beta-gal in NIH3T3, luminescence, 90 h. inhibition, % (no concentration beside the values). 300,000 compounds, 1.4% hits. AID 1885;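 active = mean inhibition across valid replicates above about 55%, limit read from the data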;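 note: signal also drops with host cell toxicity which is not excluded here; 0% = plate median of DMSO wells and 100% = zero luminescence signal; higher percent means less beta-gal luminescence so fewer parasites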
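Assay system: NIH/3T3 fibroblasts plus reporter T. cruzi. Amount: NIH/3T3 cells, 5,000 per well. Buffer or medium: DMEM, 2% fetal bovine serum. Doses: compound pinned at 50 nL/well, DMSO. Schedule: ≥90 h infection period, 3 h prior cell attachment. Signal: luminescent β-galactosidase signal after 60 min lysis. Read-out: parasite load inhibition, %.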
L major viab – inhibitors of Leishmania major promastigote growth | Leishmania major promastigotes, resazurin fluorescence viability | inhibition, % at 10 µM | 200,000 compounds, 9% hits | AID 1063; in the data active = inhibition above about 50%;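 note: promastigotes grown with compound for 44 hours at 28 °C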
UPR XBP1 act – activators of adaptive arm of unfolded protein response (XBP1) | 330,000 compounds, 0.33% hits | activation, % at 20 µM | CHO-XBP1 luciferase reporter, IRE1-XBP1 UPR activation, luminescence; percent of tunicamycin response, DMSO as zero | AID 463104;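 active = versus positive control, 20 µM dose yields 30% or more activation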;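 note: 100% = tunicamycin at 10 µg/mL and 0% = DMSO only wells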
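Material: CHO-XBP1 cells stably carrying IRE1-XBP1-driven luciferase reporter / Amount: 1000 cells per well / Compound: 20 µM, 1% DMSO / Times: 6 h treatment, 37 °C / Detection: luciferase luminescence / Measure: % activation of reporter signal versus tunicamycin and DMSO controls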
CHOP UPR activ – activators of apoptotic arm of unfolded protein response (CHOP). CHO-CHOP luciferase reporter, UPR activation, luminescence; percent of tunicamycin response over DMSO baseline. activation, % at 10 µM. 330,000 compounds, 0.34% hits. AID 449763;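 active = at 10 µM dose, activation of 40% or more, normalized to positive control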;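 note: 100% = tunicamycin at 10 µg/mL and 0% = DMSO alone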
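Assay system: CHO-CHOP cells, stable luciferase reporter of PERK-eIF2a-CHOP signalling / Buffer or medium: F12 plus 10% serum / Compound dosing: one dose, 10 µM in 0.5% DMSO / Times: 6 h compound treatment, 37 °C / Technique: luciferase luminescence / Read-out: % reporter activation, DMSO baseline versus tunicamycin full activation / Benchmarks: tunicamycin and DMSO controls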
Starred values were filed as active, the others as inactive; / = not tested or not shown. The entries come from a sample that favours hits as a whole.

SMILES	CHOP inh	Dynein cargo inh	T cruzi inh	L major viab	UPR XBP1 act	CHOP UPR activ
COc1ccccc1NC(=O)Oc1ccc(NC(=O)c2ccco2)cc1	7.2	-1.26	-2.7	52.1*	0.3	-0.7
O=C(N/N=C/c1ccc(-c2cccc(C(F)(F)F)c2)o1)c1ccccc1O	89.9*	0.805	-5.0	97.9*	-3.4	3.5
COc1ccc(N2CCN(C(=O)CSc3ncnc4scc(-c5ccc(C)cc5)c34)CC2)cc1	/	-0.0272	75.8*	24.5	1.8	0.9
COc1ccc(C(=O)NCc2ccc(F)cc2)cc1S(=O)(=O)N1CCCC1	/	/	/	/	0.6	-1.7
COc1ccc(/C=C/CN2CCCC(CO)(Cc3cccc(Cl)c3)C2)cc1 (configuration not stated)	56.9	-0.115	46.8	97.4*	-4.7	1.2
COC(=O)[C@@]1(Cc2ccccc2)[C@H]2c3cc(C(=O)N4CCCC4)n(Cc4ccsc4Br)c3C[C@H]2CN1C(=O)c1ccccc1	39.2	-1.51	/	54.1*	2.5	-0.2
CC1=C(C#N)C(=O)NC(=O)/C1=C/c1ccc(-c2ccc(S(N)(=O)=O)cc2)o1	8.4	2.99	-2.1	0.9	0.1	1.4
COc1ccccc1N(C)S(=O)(=O)c1ccc(C(=O)OCC(=O)Nc2ccccc2F)cc1	-4.2	0.788	-2.7	11.4	-1.9	-1.7
Cc1ccc(NC(=O)C2CCN(S(=O)(=O)c3ccc(F)cc3)CC2)cc1	50.1	-0.629	9.6	99.4*	0.7	-0.5
CCCn1c(=O)n(C)c(=O)c2c(SCC(=O)Nc3cc(C)on3)nc(C(C)(C)C)nc21	/	/	/	/	2.3	1.0
O=C(COC(=O)c1cc(=O)c2ccccc2o1)Nc1ccccc1F	/	/	/	/	-2.0	-1.6
CCOc1ccc(NC(=O)CN(C)C(=O)c2ccccc2CCc2ccccc2)cc1OCC	/	/	3.7	/	0.2	-0.6
COC(=O)[C@@]1(Cc2ccc(OC)cc2)[C@H]2c3cc(C(=O)N4CCCC4)n(CCSCCO)c3C[C@H]2CN1C(=O)c1ccccc1	25.7	-0.381	/	50.9*	5.9	-0.2
COCCn1c(SCC(=O)NC2CCCC2)nnc1C(C)C	/	/	0.0	/	-4.0	0.9
O=C1c2ccccc2-c2ncnc3cccc1c23	/	0.577	/	37.4	/	/
O=C1CCCC2=C1C(c1ccco1)Nc1ccc(C(=O)c3ccccc3)cc1N2 (configuration not stated)	0.1	-0.0591	6.0	73.3*	-5.2	1.6
O=C(Nc1ccc(C2CC2(Cl)Cl)cc1)c1ccccc1Br (configuration not stated)	49.4	-0.289	13.6	83.5*	1.0	10.5
COc1ccc(NC(=O)COc2ccccc2Cc2ccccc2)cc1S(=O)(=O)N1CCOCC1	/	/	/	/	1.2	0.8
Cc1cccn2c(=O)c3cc(C(=O)NCCN4CCOCC4)c(=N)n(CCc4ccccc4)c3nc12	29.6	-0.00558	36.3	66.2*	-2.6	-1.2
Cc1nc2scc(C)n2c(=O)c1S(=O)(=O)NCC1CCN(Cc2ccc(F)cc2)CC1	/	/	19.4	/	-9.1	1.8
CC(=O)c1c(OCC(=O)O)ccc2c(C)cc(=O)oc12	0.0	-1.55	-9.5	0.3	-0.2	0.3
C=CCn1c(-c2cc(-c3ccc(C)cc3)nc3ccccc23)n[nH]c1=S	70.4*	-0.712	33.2	26.2	5.9	2.0
CN1CCC(OC(=O)c2cc3cc(Cl)cc(Cl)c3oc2=O)CC1	/	/	-6.5	/	-3.9	0.2
Cc1ccc(N2CCN(S(=O)(=O)c3ccc4oc(=O)ccc4c3)CC2)cc1Cl	/	/	-7.1	/	6.1	0.0
N#CC1=C(N)C(C#N)(C#N)[C@H](c2cccnc2)[C@H]2CN(C(=O)OCc3ccccc3)CC=C12	45.5	-0.278	-2.3	4.6	1.0	2.1
CC1CN(CCCCOc2ccc3ccccc3c2)CC(C)O1 (configuration not stated)	17.5	-0.857	12.2	90.2*	-1.2	-0.7
O=Cc1ccc(-c2cccc(C(=O)O)c2)o1	-4.2	-0.848	-4.0	-2.6	-1.6	1.9
O=S(=O)(c1ccc(N2CCC(c3ccc(Cl)cc3)=N2)cc1)N(CCO)CCO	15.1	0.0667	8.0	-5.0	3.9	1.5
O=C(COC(=O)CNS(=O)(=O)c1cccc(Br)c1)NC(=O)Nc1ccc2c(c1)OCCO2	4.4	-0.433	/	-2.5	/	/
CCN(CC)CCCN(C(=O)c1ccco1)c1nc(-c2ccc(Cl)cc2)cs1	/	/	58.8*	/	-1.2	-1.4
